Screening results deposited in PubChem BioAssay by several laboratories.
tolC growth inh: growth inhibitors of E. coli tolC mutant, primary screen, strain BW25113 ΔtolC::kan, 384-well. growth inhibition, % at 10 µM (by protocol). 65,000 tested, 2.2% active. AID 573, 2007. OD615;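 active = growth inhibition at or above a cutoff equal to the mean over every tested compound plus 3 SD, cut at about 60% in these data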;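 note: growth measured after 20 h incubation at 37 °C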
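signal = optical density read at 615 nm | test system = E. coli ΔtolC::kan strain BW25113 | timing = 20 h compound exposure of bacteria at 37 °C | buffer or medium = LB medium plus 50 µg/mL kanamycin | compound dosing = 10 µM final, single dose | evaluation = % inhibition of E. coli growth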
PTK2B oligo ant: antagonists of Pyk2 self-association, primary screen, Q293 cells, FERM NanoBiT luminescence, HTS; hits give low values; 99,000 tested, 0.83% active; Protein-tyrosine kinase 2-beta (Homo sapiens), Q14289; z-score (the deposit names both 25 µM and 10 µM);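 active = Z-score of -3 or lower, scaled per plate to the spread of control and sample wells; inactive = z-score above -3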;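 note: negative z-score means lost luminescence so less FERM oligomerization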
PostGolgi yeast: phenotypic screen on post-Golgi transport, primary screen | inhibition, % at 10 µM | post-Golgi transport phenotypic cell assay | 98,000 tested, 0.9% active;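 note: yeast cells grown in 1536-well plates; yeast grown about 18 h at 30C before absorbance read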
Candida biofilm: clotrimazole potentiators killing Candida biofilms, primary screen, with clotrimazole, Alamar Blue; inhibition, % at 6 µM; AID 834, 2007; C. albicans biofilm + clotrimazole; 85,000 tested, 0.14% active;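 active = inhibition above 20%; inactive = inhibition below 20%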;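 note: preformed 24 hr biofilms exposed to compound for 48 hr; 0% = biofilm without compound and 100% = blank killed by clotrimazole plus chlorhexidine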
PostGolgi ctrl: growth inhibition of yeast control strain, primary screen, counter-screen for post-Golgi transport modulator project; efflux-deficient yeast background strain, growth absorbance A615, 16 h; inhibition, % at 10 µM; 98,000 tested, 5% active; AID 738, 2007
FAK inh: FAK kinase inhibitors, primary screen, biochemical | 97,000 tested, 0.84% active | AID 727, 2007 | Focal adhesion kinase 1 (Homo sapiens), Q05397 | biochemical FAK kinase activity assay | inhibition, %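 (tested at 7 µM)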; in the data active = inhibition above about 19%;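 note: 0% = DMSO and 100% = reference compound high control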
Target sequence (Q05397 whole entry, looked up): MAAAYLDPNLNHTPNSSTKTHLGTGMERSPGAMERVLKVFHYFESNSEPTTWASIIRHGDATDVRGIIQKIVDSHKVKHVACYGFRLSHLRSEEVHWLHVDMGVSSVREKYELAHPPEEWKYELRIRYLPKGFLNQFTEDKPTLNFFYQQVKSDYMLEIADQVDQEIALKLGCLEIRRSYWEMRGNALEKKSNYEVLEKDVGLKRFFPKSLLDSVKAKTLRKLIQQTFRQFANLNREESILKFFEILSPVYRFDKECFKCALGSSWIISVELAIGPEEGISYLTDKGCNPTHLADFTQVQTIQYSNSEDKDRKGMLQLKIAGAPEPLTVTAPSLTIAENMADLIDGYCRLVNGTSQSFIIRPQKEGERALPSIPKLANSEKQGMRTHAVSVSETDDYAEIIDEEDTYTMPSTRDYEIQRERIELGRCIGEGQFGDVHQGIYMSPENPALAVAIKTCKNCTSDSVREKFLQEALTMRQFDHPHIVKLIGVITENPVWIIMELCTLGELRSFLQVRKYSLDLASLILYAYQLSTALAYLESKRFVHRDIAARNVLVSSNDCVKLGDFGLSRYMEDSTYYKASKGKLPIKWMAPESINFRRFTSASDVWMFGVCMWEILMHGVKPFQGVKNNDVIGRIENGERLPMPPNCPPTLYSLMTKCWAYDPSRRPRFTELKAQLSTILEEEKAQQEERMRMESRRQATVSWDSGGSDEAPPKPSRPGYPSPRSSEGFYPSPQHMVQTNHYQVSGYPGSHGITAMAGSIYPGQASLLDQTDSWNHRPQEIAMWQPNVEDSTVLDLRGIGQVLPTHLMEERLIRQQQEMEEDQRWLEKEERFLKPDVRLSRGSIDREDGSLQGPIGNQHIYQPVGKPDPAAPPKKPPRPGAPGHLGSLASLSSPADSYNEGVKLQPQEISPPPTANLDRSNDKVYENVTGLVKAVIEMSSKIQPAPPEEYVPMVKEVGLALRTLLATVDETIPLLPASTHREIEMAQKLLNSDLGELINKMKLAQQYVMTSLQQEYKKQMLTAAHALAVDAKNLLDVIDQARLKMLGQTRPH
The depositor's hits bear a star. Hits are enriched below; roughly 6.9% of the tested compounds scored in any of these assays. Cut-off read from the data, not from the text of the source, unless noted: active = inhibition above about 30%; inactive = the rest.

What do the screens show for `O=C(c1cccc(F)c1)N1CCN(C(=O)c2cc(-c3ccc(Cl)cc3Cl)on2)CC1`?
tolC growth inh: 64.2*; PTK2B oligo ant: -0.24; PostGolgi yeast: 10.5; Candida biofilm: 2.5; PostGolgi ctrl: 22.4; FAK inh: 2.6

What do the screens show for `COc1ccc(C(=O)NCCC2=CCCCC2)cc1OC`?
PTK2B oligo ant: 0.04; PostGolgi yeast: 4.5; Candida biofilm: 3.3; PostGolgi ctrl: -0.5; FAK inh: 0.9

Results for O=C(c1cc(-c2ccccc2)nc2ccccc12)N1CCOCC1 ?
tolC growth inh: 2.5; PTK2B oligo ant: -1.13; PostGolgi yeast: -7.6; Candida biofilm: 10.3; PostGolgi ctrl: -4.9; FAK inh: 2.8

How did O=C1CC(C(=O)NCc2ccccc2)N=C(N2CCCCC2)N1 (centres undefined) do in these assays?
tolC growth inh: -12.1; PTK2B oligo ant: -0.73; PostGolgi yeast: -10.9; Candida biofilm: 6.6; PostGolgi ctrl: 7.7; FAK inh: 0.6

How did O=C(NCc1ccc2c(c1)OCO2)C1CC(=O)N(CCc2ccccc2)C1 (centres undefined) do in these assays?
tolC growth inh: -3.4; PostGolgi yeast: -6.1; Candida biofilm: 2.4; PostGolgi ctrl: -2.3; FAK inh: 1.4

Results for O=c1c2c([nH]c3ccccc13)CCCCCC2 ?
tolC growth inh: 34.1; PTK2B oligo ant: -0.1; PostGolgi yeast: -2.4; Candida biofilm: 3.0; PostGolgi ctrl: -1.2; FAK inh: 0.8

Results for Cc1cc(CN2CCN(CCC#N)CC2)c(O)c(C2(C)CCCCC2)c1 ?
tolC growth inh: 31.7; PTK2B oligo ant: 1.15; PostGolgi yeast: -2.1; Candida biofilm: 4.5; PostGolgi ctrl: 59.4*; FAK inh: 1.3

Results for CCCn1c(SCC(=O)c2cc(C)n(-c3ccc4c(c3)OCO4)c2C)n[nH]c1=O ?
PTK2B oligo ant: -0.61

What do the screens show for `CC1CCN(C(=O)/C(=C/c2ccccc2Cl)c2ccccc2)CC1`?
PTK2B oligo ant: -3.89*; PostGolgi yeast: 1.4; PostGolgi ctrl: 19.2; FAK inh: 5.7

How did CCCCSC1=C(C#N)C(c2ccccc2C)CC(=O)N1 (centres undefined) do in these assays?
tolC growth inh: -9.3; PostGolgi yeast: 11.4; Candida biofilm: 2.5; PostGolgi ctrl: 33.4*; FAK inh: 3.4

How did CCCCCCn1c(COc2ccccc2F)nnc1SCC(=O)N1c2ccccc2NC(=O)C1(C)C do in these assays?
PTK2B oligo ant: 0.02; PostGolgi yeast: -4.2; Candida biofilm: 6.0; PostGolgi ctrl: 0.7; FAK inh: -8.5

What do the screens show for `COC(=O)Cn1nc(-c2ccccc2)c2ccccc21`?
tolC growth inh: 22.4; PTK2B oligo ant: 0.86; PostGolgi yeast: 7.1; Candida biofilm: 10.6; PostGolgi ctrl: 31.4*; FAK inh: 0.9

What do the screens show for `O=C(CN1C(=O)C2CC=CCC2C1=O)Nc1nnc(SCc2ccc(F)cc2)s1` (centres undefined)?
PTK2B oligo ant: 0.65; PostGolgi yeast: 13.0; Candida biofilm: 3.3; PostGolgi ctrl: 1.5; FAK inh: 4.2

How did CCCNC(=O)c1ccc2c(c1)C1C3CCC(C3)C1C(c1ccccc1)N2 (centres undefined) do in these assays?
PTK2B oligo ant: 0.04; PostGolgi yeast: -3.1; PostGolgi ctrl: 35.6*; FAK inh: -0.5

Results for Cc1cc(C)n2c(Nc3ccc4c(c3)OCCO4)c(-c3ccccc3)nc2n1 ?
PTK2B oligo ant: 0.43; PostGolgi yeast: 9.6; Candida biofilm: 1.2; PostGolgi ctrl: 44.1*; FAK inh: -1.5

What do the screens show for `CCSc1nc(N2CCOCC2)c2c(c1C#N)CCCC2`?
tolC growth inh: 20.6; PTK2B oligo ant: -2.32; PostGolgi yeast: 8.1; Candida biofilm: 8.3; PostGolgi ctrl: 40.5*; FAK inh: -1.9

How did COc1ccc(OCC(=O)Nc2cccc(-c3nc4ccccc4o3)c2)cc1 do in these assays?
tolC growth inh: 8.8; PTK2B oligo ant: -1.31; PostGolgi yeast: -2.8; Candida biofilm: -2.0; PostGolgi ctrl: 1.7; FAK inh: -1.1

What do the screens show for `Fc1cccc(Cl)c1Cn1nnc(-c2ccc3c(c2)OCO3)n1`?
tolC growth inh: 62.8*; PTK2B oligo ant: -2.47; PostGolgi yeast: -1.2; Candida biofilm: 3.1; PostGolgi ctrl: 9.5; FAK inh: -0.1

What do the screens show for `O=C(c1ccco1)N1CCN(C(=O)c2cc(-c3ccccc3)nc3ccccc23)CC1`?
PTK2B oligo ant: -0.19; PostGolgi yeast: -2.6; Candida biofilm: 5.7; PostGolgi ctrl: 31.1*; FAK inh: -3.3

What do the screens show for `COc1cccc(N2CC(C(=O)Nc3ccc(C(=O)OC(C)C)cc3)CC2=O)c1` (centres undefined)?
tolC growth inh: 61.7*; PTK2B oligo ant: -0.64; PostGolgi yeast: 3.0; Candida biofilm: 2.0; PostGolgi ctrl: 11.8; FAK inh: -0.7

Results for COC(=O)C1=C(C)NC(=O)/C1=C\c1cc(C)n(-c2ccccc2C)c1C ?
PTK2B oligo ant: 0.97; PostGolgi yeast: 9.6; Candida biofilm: 4.4; PostGolgi ctrl: 32.5*; FAK inh: -1.9

What do the screens show for `COc1ccccc1C(=O)Nn1c(C2CCC2)nc2ccccc2c1=O`?
tolC growth inh: -2.2; PTK2B oligo ant: 0.78; PostGolgi yeast: -2.0; Candida biofilm: -4.1; PostGolgi ctrl: 4.5; FAK inh: 4.1

How did CCn1c(=NC(=O)CSC(C)=O)sc2cc(OC)ccc21 do in these assays?
tolC growth inh: 4.7; PostGolgi yeast: 3.2; PostGolgi ctrl: 9.9; FAK inh: 0.8

How did CN(C(=O)c1cccc(Nc2ccc(-c3ccc4c(c3)OCCO4)nn2)c1)C1CCCCC1 do in these assays?
PTK2B oligo ant: -3.59*; Candida biofilm: 5.9; FAK inh: 3.1

Results for CN(C)c1ccc(-c2nn3c(C4CCCCC4)nnc3s2)cc1 ?
tolC growth inh: 57.7; PTK2B oligo ant: -3.64*; PostGolgi yeast: -0.2; Candida biofilm: -0.2; PostGolgi ctrl: 19.9; FAK inh: 4.0

Results for CC1CCCCC12NC(=O)N(CC(=O)NC(=O)Nc1ccc3c(c1)OCCO3)C2=O (centres undefined) ?
PTK2B oligo ant: -3.65*; PostGolgi yeast: 6.1; PostGolgi ctrl: -0.7; FAK inh: -2.2

What do the screens show for `OCc1nc2ccccc2n1CCCOc1ccc(Br)cc1`?
tolC growth inh: 67.0*; PTK2B oligo ant: 0.11; PostGolgi yeast: 0.8; Candida biofilm: 9.0; PostGolgi ctrl: 45.2*; FAK inh: -0.9

How did C/C(CCc1oc2c(Br)cc(Br)cc2c1-c1ccc(C)o1)=N\O do in these assays?
PTK2B oligo ant: -0.64; Candida biofilm: -3.0; FAK inh: 1.3

Results for Cc1ccc2c(c1)[nH]c1c(N3CCN(Cc4ccc5c(c4)OCO5)CC3)ncnc12 ?
tolC growth inh: 46.6; Candida biofilm: -5.3

Results for CCOC(=O)c1c(C)nc2c(c1-c1ccccc1)C(=O)c1ccccc1-2 ?
PTK2B oligo ant: -0.83; PostGolgi yeast: 1.3; PostGolgi ctrl: 35.1*; FAK inh: 2.4

How did CC(C)C(NC(=O)CN1C(=O)c2ccccc2S1(=O)=O)C(C)C do in these assays?
tolC growth inh: 2.6; PostGolgi yeast: -1.6; Candida biofilm: 2.9; PostGolgi ctrl: 30.8*; FAK inh: 1.4
